This is an account of results in ChEMBL document CHEMBL3804788, “The design of 8-hydroxyquinoline tetracyclic lactams as HIV-1 integrase strand transfer inhibitors” (Eur J Med Chem, 2016).

Converted amounts (≈) assume the structure as drawn.

Data set [1] deals with Human immunodeficiency virus type 1 integrase (Human immunodeficiency virus 1) (UniProt Q7ZJM1). The data set is described as follows: Ratio of IC50 for pseudotype HIV1 integrase strand transfer activity in presence of 40% human serum albumin to IC50 for pseudotype HIV1 integrase strand transfer activity. In outline:
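Single-round assay with a self-inactivating pseudotyped HIV (PHIV) lentiviral luciferase vector. CIP4 cells (2 × 10^4/well) were infected with enough PHIV to give about 50,000 relative light units. Cells were incubated 2 days with compound at varying concentrations, with or without 40% human serum albumin. Infection was read as luciferase luminescence (Steady-Glo). Serum shift is the IC50 with albumin divided by the IC50 without.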

The subject of data set [2] is Human immunodeficiency virus type 1 integrase (Human immunodeficiency virus 1), Q7ZJM1 [Q148K]. The data set can be described thus: Inhibition of pseudotype HIV1 integrase Q148K mutant strand transfer activity in HIV1 infected human CIP4 cells assessed as ratio of IC50 for pseudotype HIV1 integrase Q148K mutant strand transfer activity to IC50 for pseudotype HIV1 integrase strand transfer activity after 2 days by luciferase reporter gene assay. The class given is cell-based.

The subject of data set [3] is Human immunodeficiency virus type 1 integrase (Human immunodeficiency virus 1), Q7ZJM1 [G140S,Q148H]. The data set is described as follows: Inhibition of pseudotype HIV1 integrase G140S/Q148H double mutant strand transfer activity in HIV1 infected human CIP4 cells assessed as ratio of IC50 for pseudotype HIV1 integrase G140S/Q148H double mutant strand transfer activity to IC50 for pseudotype HIV1 integrase strand transfer activity after 2 days by luciferase reporter gene assay. It counts as cell-based.

A short description of data set [4]: Cytotoxicity against human CIP4 cells. It counts as cell-based.
The nature of data set [5]: Total clearance in iv or po dosed beagle dog after 24 hrs by LC-MS/MS analysis. It counts as ADME, organism-based, Canis lupus familiaris. The settings on record: in vivo.
The nature of data set [6]: Total clearance in Sprague-Dawley rat at 1 mg/kg, iv or 5 mg/kg, po after 24 hrs by LC-MS/MS analysis. The settings on record: in vivo. It counts as ADME, organism-based.
A short description of data set [7]: Half life in Sprague-Dawley rat at 1 mg/kg, iv or 5 mg/kg, po by LC-MS/MS analysis. The class given is ADME, organism-based. The note with it: in vivo.
The nature of data set [8]: Oral bioavailability in Sprague-Dawley rat at 5 mg/kg after 24 hrs by LC-MS/MS analysis. It counts as ADME, organism-based. The settings on record: in vivo.
Data set [9] is described as follows: Half life in iv or po dosed beagle dog by LC-MS/MS analysis. It counts as ADME, organism-based, Canis lupus familiaris. The settings on record: in vivo.
The nature of data set [10]: Oral bioavailability in beagle dog after 24 hrs by LC-MS/MS analysis. The class given is ADME, organism-based, Canis lupus familiaris. The settings on record: in vivo.
Data set [11] is described as follows: Apparent permeability of compound. It counts as physicochemical. The settings on record: not told.
Data set [12] is described as follows: Intrinsic aqueous solubility of compound by chemiluminescent nitrogen detection method. It counts as physicochemical. The settings on record: buffer.
Data set [13] has as its system Rattus norvegicus. The data set can be described thus: Total clearance in Sprague-Dawley rat at 1 mg/kg, iv or 5 mg/kg, po after 24 hrs by LC-MS/MS analysis relative to hepatic blood flow. The class given is ADME, organism-based, Liver. The note with it: in vivo.
For data set [14], the system named is Canis familiaris. The data set can be described thus: Total clearance in iv or po dosed beagle dog after 24 hrs by LC-MS/MS analysis relative to hepatic blood flow. It counts as ADME, organism-based, Canis lupus familiaris, Liver. The settings on record: in vivo.

Consider `O=C1c2c(cc3cc(Cc4cccc(Cl)c4F)cnc3c2O)CN2CCCN12`, for which the Ratio IC50 was determined as 9 in data set [1], 0.4 in [2] and 2.3 in data set [3].

In data set [4], `N#Cc1c2c(c(O)c3ncc(Cc4cccc(Cl)c4F)cc13)C(=O)N1CCC[C@@H]1C2` returned a CC50 of 12.8 µM. Further, the Ratio IC50 was 0.8 in data set [2] and 1.5 in [3].

Regarding `O=C(NCc1ccc(F)cc1)c1cn2c(c(O)c1=O)C(=O)N1CCCO[C@H]1C2`, in data set [2], the Ratio IC50 was found to be 2.4.

For `NC(=O)c1c2c(c(O)c3ncc(Cc4cccc(Cl)c4F)cc13)C(=O)N1CCC[C@@H]1C2`, it took 21.1 µM to reach half-maximal cytotoxicity in [4] (CC50). Besides, the Ratio IC50 in data set [2] came out at 0.6; in data set [3] it was 0.4.

In data set [4], `NC(=O)c1c2c(c(O)c3ncc(Cc4cccc(Cl)c4F)cc13)C(=O)N1CCCC[C@H]21` registered a CC50 of 24.4 µM. Moreover, the Ratio IC50 in data set [2] was 1.4; in data set [3], 2.8. Further, the figures for the clearance in data set [5] and in data set [6] were 0.168 L/h/kg and 0.084 L/h/kg, respectively. The half-life in [7] is 7.2 h; in data set [9], 11.8 h. In addition, the bioavailability in data set [8] is 2%; in data set [10] it was 14%. Moreover, the Papp in [11] amounted to 60 nm/s. In data set [12], the concentration in solution (solubility) came to 25 µM (≈ 11 µg/mL). The figures for the CL in [13] and in data set [14] were 2% and 5%, respectively.

In turn, `N#Cc1c2c(c(O)c3ncc(Cc4cccc(Cl)c4F)cc13)C(=O)N1CCC[C@H]1C2` came in with a CC50 in [4] of 50 µM. The Ratio IC50 in [2] worked out at 1.4; in [3], 2.8.

Turning to `N#Cc1c2c(c(O)c3ncc(Cc4cccc(Cl)c4F)cc13)C(=O)N1CCCC[C@@H]21`, in [4], the CC50 was determined as 3.36 µM. Further, the Ratio IC50 stood at 17 in [2] and 93 in [3].

Turning to `Cn1c(=O)c(C(=O)NCCO)c(O)c2ncc(Cc3ccc(F)cc3)cc21`, in data set [2], the Ratio IC50 stood at 40.

`NC(=O)c1c2c(c(O)c3ncc(Cc4cccc(Cl)c4F)cc13)C(=O)N1CCCC[C@@H]21` registered a CC50 in [4] of 5.18 µM. Further, the Ratio IC50 worked out at 0.1 in [2] and 3.7 in data set [3].

In data set [4], `N#Cc1c2c(c(O)c3ncc(Cc4cccc(Cl)c4F)cc13)C(=O)N1CCCC[C@H]21` returned a CC50 of 7.05 µM. Moreover, the Ratio IC50 is 8.8 in data set [2] and 17 in data set [3].

On to `N#Cc1c2c(c(O)c3ncc(Cc4cccc(Cl)c4F)cc13)C(=O)N1CCC[C@H]21`, for which, in data set [4], the CC50 came to 7.27 µM. Moreover, the values for the Ratio IC50 in data set [2] and in [3] were 216 and 456, respectively.

As for `N#Cc1c2c(c(O)c3ncc(Cc4cccc(Cl)c4F)cc13)C(=O)N1CCC[C@@H]21`, in data set [4], it took 1.83 µM to reach half-maximal cytotoxicity (CC50). Moreover, the Ratio IC50 is 31 in data set [2] and 131 in data set [3].

On to `N#Cc1c2c(c(O)c3ncc(Cc4cccc(Cl)c4F)cc13)C(=O)N1CCCN1C2`, for which the figures for the Ratio IC50 in [1], in data set [2] and in [3] were 188, 1.3 and 8, respectively.

In the case of `NC(=O)c1c2c(c(O)c3ncc(Cc4cccc(Cl)c4F)cc13)C(=O)N1CCC[C@H]1C2`, half-maximal cytotoxicity in data set [4] (CC50) was put at 36.8 µM. Also, the Ratio IC50 in data set [2] is 0.6; in [3] it was 2.6.
